Experiment [1] deals with Plasmodium falciparum. Description: Antimalarial activity against Plasmodium falciparum K1. It counts as functional, organism-based. In outline:
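P. falciparum K1 (multidrug-resistant) cultured with compound at serial dilutions; growth measured as percentage reduction versus untreated controls; IC50 derived by probit analysis. Only compounds active in the preliminary single-concentration screen went on to this step.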

The next experiment has as its system HL-60. The experiment is described as follows: Cytotoxicity against human HL60 cells after 72 hrs by MTT assay. It counts as functional, cell-based. As to conditions: HL-60, 72 h; call rule not given here. The essentials: (§1)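 Human tumour lines were grown in RPMI 1640 with 10% fetal bovine serum and 1% antibiotics at 37 °C under 5% CO2. Plating densities were 0.7 × 10⁵ for HCT-8, 0.6 × 10⁵ for SF-295 and 0.3 × 10⁶ for HL-60. Samples came from a 5 mg/mL DMSO stock and were incubated 72 h. MTT read at 550 nm; growth inhibition relative to […]. Triplicate, two independent experiments.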

The test system of the next experiment is HCT-8. The experiment is described as follows: Cytotoxicity against human HCT8 cells after 72 hrs by MTT assay. The format is functional, cell-based. In outline:
as §1

A further experiment has as its system SF-295. Description: Cytotoxicity against human SF295 cells after 72 hrs by MTT assay. It counts as functional, cell-based. In outline:
as §1

Another experiment relates to MDA-MB-435. The experiment is described as follows: Cytotoxicity against human MDA-MB-435 cells after 72 hrs by MTT assay. The format is functional, cell-based.
In experiment [2] the test system is Plasmodium falciparum. Description: Antimalarial activity against Plasmodium falciparum K1 at 50 ug/mL. It counts as functional. The essentials: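 Preliminary screen against P. falciparum K1 at two concentrations, printed as 50 and 2.5 (unit unclear). Parasite growth given as percentage reduction versus untreated controls.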

Converted amounts (≈) assume the structure as drawn.

Take `Oc1ccccc1O` [CATECHOL]: the IC50 in the experiment on Plasmodium falciparum [1] was 80.7 µM; in the experiment on HL-60, 1.08 µg/mL (≈ 9.81 µM); with HCT-8 (Homo sapiens, HCT-8, 72 h, read-out: IC50), 13.5 µg/mL (≈ 123 µM); in the experiment on SF-295 (Homo sapiens, SF-295, 72 h, read-out: IC50) it was 12.9 µg/mL (≈ 117 µM); in the experiment with MDA-MB-435 (Homo sapiens, MDA-MB-435, 72 h, read-out: IC50), greater than 25 µg/mL.

`CCN(CC)CCCC(C)Nc1ccnc2cc(Cl)ccc12` (stereo unspecified) [CHLOROQUINE PHOSPHATE] showed an IC50 with Plasmodium falciparum [1] of 0.89 µM.

On to `C=C[C@@](C)(O)CC/C=C(/C)CCC=C(C)C` [NEROLIDIOL], for which, in the experiment with Plasmodium falciparum [2], the inhibition at 50 µg/mL was 50%. The IC50 entry in the experiment on HCT-8 (hct-8), in the experiment on SF-295 (sf-295) and in the experiment on MDA-MB-435 (mda-mb-435) was “Not Active” in each case.

With `C=C[C@H]1CN2CC[C@H]1C[C@H]2[C@H](O)c1ccnc2ccc(OC)cc12` [QUININE], the half-maximal inhibitory concentration (IC50) with Plasmodium falciparum [1] worked out at 0.012 µM.

These data come from ChEMBL document CHEMBL1158370, “New antimalarial and cytotoxic 4-nerolidylcatechol derivatives” (Eur J Med Chem, 2009).
